The source of these data is ChEMBL document CHEMBL4616681, “Discovery of 3-Pyridyl Isoindolin-1-one Derivatives as Potent, Selective, and Orally Active Aldosterone Synthase (CYP11B2) Inhibitors” (J Med Chem, 2020).

Converted amounts (≈) assume the structure as drawn.

Data set [1] is described as follows: Protein binding in rat plasma assessed as unbound fraction at 1 uM by micro-equilibrium dialysis based LC-MS/MS analysis. It is filed as ADME, cell-free. The method, boiled down: (§1)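 Equilibrium dialysis of pooled rat or cynomolgus plasma against Soerensen buffer pH 7.4, 12–14 kDa cut-off membrane. Compounds tested in cassettes of 2–5 at 1 μM initial total concentration, with diazepam as control. Dialysis 5 hr at 37 °C under 5% CO₂. Unbound percentage by LC/MS-MS.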

Data set [2] can be described thus: Solubility of the compound in phosphate buffer at pH 6.5 shaken for 2 hrs followed by overnight incubation. Type of data set: physicochemical. The method, boiled down: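 Lyophilisation solubility assay run in duplicate from 10 mM DMSO stock. DMSO evaporated and residue redissolved in 0.05 M phosphate, pH 6.5. Stirred 1 hr, shaken 2 hr, left overnight, then filtered. Filtrate and a 1/10 dilution analysed by HPLC-UV against a four-point calibration.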

The nature of data set [3]: Intrinsic clearance in cynomolgus monkey hepatocytes. It is filed as ADME, cell-based, Macaca fascicularis, Hepatocyte. To be noted: read-out: CLH.
Data set [4] in a line: Permeability of the compound measured at 18 hrs by PAMPA. Type of data set: ADME. To be noted: read-out: permeability. The gist of the method:
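PAMPA sandwich format. Donor: compound diluted to 150 μM (DMSO <2%) in 0.05 M MOPSO pH 6.5 with 0.5% glycocholic acid. Acceptor: 0.05 M MOPSO pH 6.5. Membrane of 10% egg lecithin with 0.5% cholesterol in dodecane. Donor measured at start; acceptor and donor measured at ~18 hr.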

Data set [5] is described as follows: Plasma clearance in iv dosed cynomolgus monkey. Type of data set: ADME, organism-based, Macaca fascicularis.
A short description of data set [6]: Selectivity ratio of IC50 for human CYP11B1 expressed in human renal leiomyoblastoma cells harboring FDXR/FDX to IC50 for human CYP11B2 expressed in human renal leiomyoblastoma cells harboring FDXR/FDX. Type of data set: cell-based. The gist of the method:
(§2)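 Cells with endogenous FDXR/FDX and no detectable CYP11B activity, stably transfected (CMV promoter, neomycin selection, G-418 400 µg/mL) with CYP11B1 or CYP11B2 of the named species. Assayed in DMEM/F12 with 2.5% charcoal-treated FCS. Substrate 1 µM 11-deoxycorticosterone (B2) or 11-deoxycortisol (B1), 16 hr. Aldosterone or cortisol in supernatant measured by HTRF. IC50 from 4-parameter MMF fit; selectivity factor is the B1/B2 IC50 ratio.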

Data set [7] in a line: Dose normalized AUC in cynomolgus monkey. Type of data set: ADME, Macaca fascicularis. To be noted: in vivo.
A short description of data set [8]: Protein binding in cynomolgus monkey plasma assessed as unbound fraction at 1 uM by micro-equilibrium dialysis based LC-MS/MS analysis. Type of data set: ADME, cell-free, Macaca fascicularis. The method, boiled down:
as §1

A short description of data set [9]: Plasma clearance in Wister-Han rat at 1 mg/kg, iv administered as single dose by LC/MS-MS analysis. Type of data set: ADME, organism-based. To be noted: Wistar-Han. The method, boiled down: (§3)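 Male Wistar-Han rats, single dose. IV 1 mg/kg, compound at 0.5 mg/mL in NMP:saline 30/70 (v/v). Oral 3 mg/kg, 0.25 mg/mL in 2% Klucel with 0.1% Polysorbate 80. Three rats per time point. Heparinized blood taken at eight (iv) or seven (po) time points, plasma stored at -20 °C. Plasma levels by LC/MS-MS. Non-compartmental analysis.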

Data set [10] is described as follows: Oral bioavailability in Wister-Han rat at 3 mg/kg administered as single dose by LC/MS-MS analysis. It is filed as ADME, organism-based. To be noted: Wistar-Han, in vivo. The method, boiled down:
as §3

A short description of data set [11]: AUC (0 to infinity) in Wister-Han rat at 3 mg/kg, po administered as single dose by LC/MS-MS analysis. Type of data set: ADME, organism-based. The arrangement: dose 3 mg/kg, route oral, time infinity. To be noted: Wistar-Han, in vivo. The method, boiled down:
as §3

Data set [12] in a line: Intrinsic clearance in rat liver microsomes preincubated for 10 mins followed by NADPH regenerating system addition and measured up to 30 mins by LC/MS-MS analysis. It is filed as ADME, Microsome. The gist of the method: (§4)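 Liver microsomes at 0.5 mg protein/mL in 100 mM potassium phosphate, pH 7.4. Compound preincubated 10 min at 37 °C. Intrinsic clearance scaled using the well-stirred liver model.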

The nature of data set [13]: Intrinsic clearance in rat hepatocytes. Type of data set: ADME, cell-based, Hepatocyte. To be noted: read-out: CLH.
A short description of data set [14]: Oral bioavailability in cynomolgus monkey. Type of data set: ADME, organism-based, Macaca fascicularis. To be noted: in vivo.
Data set [15] concerns the target T1, Cytochrome P450 11B2, mitochondrial (Homo sapiens, UniProt P19099).
T1 sequence (P19099 whole entry): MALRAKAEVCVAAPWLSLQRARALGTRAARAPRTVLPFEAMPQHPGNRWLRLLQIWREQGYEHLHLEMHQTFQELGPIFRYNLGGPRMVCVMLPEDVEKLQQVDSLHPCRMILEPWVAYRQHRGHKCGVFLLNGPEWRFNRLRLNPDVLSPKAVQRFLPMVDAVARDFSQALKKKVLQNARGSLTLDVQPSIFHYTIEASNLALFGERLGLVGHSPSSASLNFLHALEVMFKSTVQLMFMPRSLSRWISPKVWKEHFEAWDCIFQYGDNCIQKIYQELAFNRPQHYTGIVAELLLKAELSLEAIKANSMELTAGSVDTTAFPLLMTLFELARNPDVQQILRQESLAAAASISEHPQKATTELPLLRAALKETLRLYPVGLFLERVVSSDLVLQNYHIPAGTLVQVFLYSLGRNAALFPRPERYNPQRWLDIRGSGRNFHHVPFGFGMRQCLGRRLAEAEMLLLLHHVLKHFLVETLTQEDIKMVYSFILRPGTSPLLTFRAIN
Put plainly: Inhibition of human CYP11B2 expressed in human renal leiomyoblastoma cells harboring FDXR/FDX using 1-deoxycorticosterone as substrate by HTRF assay. Type of data set: cell-based. The method, boiled down: as §2

Data set [16] is described as follows: Dose normalized AUC in Wister-Han rat at 1 mg/kg, iv or 3 mg/kg, po administered as single dose by LC/MS-MS analysis. Type of data set: ADME, organism-based. To be noted: in vivo. The method, boiled down:
as §3

In a further data set the target is Cytochrome P450 3A4 (Homo sapiens, UniProt P08684). Put plainly: Inhibition of CYP3A4 (unknown origin). Type of data set: ADME.
In data set [17] the target is T2, Cytochrome P450 11B1, mitochondrial (Homo sapiens, UniProt P15538).
T2 sequence (P15538 whole entry): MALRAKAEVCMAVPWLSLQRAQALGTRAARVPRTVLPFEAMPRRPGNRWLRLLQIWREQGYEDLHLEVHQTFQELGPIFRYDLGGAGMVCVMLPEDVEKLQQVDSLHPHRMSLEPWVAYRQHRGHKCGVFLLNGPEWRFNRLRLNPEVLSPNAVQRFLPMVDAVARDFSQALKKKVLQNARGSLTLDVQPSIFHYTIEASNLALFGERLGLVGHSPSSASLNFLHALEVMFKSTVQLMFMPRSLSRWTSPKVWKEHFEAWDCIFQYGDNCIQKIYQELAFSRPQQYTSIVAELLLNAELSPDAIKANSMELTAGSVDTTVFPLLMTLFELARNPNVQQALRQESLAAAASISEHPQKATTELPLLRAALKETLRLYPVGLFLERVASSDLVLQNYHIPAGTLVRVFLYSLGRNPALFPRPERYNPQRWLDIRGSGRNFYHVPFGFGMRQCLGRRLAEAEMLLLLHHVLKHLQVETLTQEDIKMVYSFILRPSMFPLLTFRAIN
Put plainly: Inhibition of human CYP11B1 expressed in human renal leiomyoblastoma cells harboring FDXR/FDX using 1-deoxycortisol as substrate by HTRF assay. Type of data set: ADME, cell-based. The gist of the method:
as §2

Another data set addresses Cytochrome P450 2D6 (Homo sapiens, UniProt P10635). Kind of data set: Inhibition of CYP2D6 (unknown origin). Type of data set: ADME.
A further data set addresses Cytochrome P450 2C9 (Homo sapiens, UniProt P11712). Kind of data set: Inhibition of CYP2C9 (unknown origin). It is filed as ADME.
Data set [18] in a line: Intrinsic clearance in mouse liver microsomes preincubated for 10 mins followed by NADPH regenerating system addition and measured up to 30 mins by LC/MS-MS analysis. It is filed as ADME, Microsome. The gist of the method:
as §4

Data set [19] is described as follows: Intrinsic clearance in human liver microsomes preincubated for 10 mins followed by NADPH regenerating system addition and measured up to 30 mins by LC/MS-MS analysis. It is filed as ADME, Microsome. To be noted: read-out: CLH. The method, boiled down: as §4
The nature of data set [20]: Octanol-water distribution coefficient, log D of the compound by carrier-mediated distribution system. Type of data set: physicochemical.

Cytochrome P450 2D6, sequence (P10635 whole entry): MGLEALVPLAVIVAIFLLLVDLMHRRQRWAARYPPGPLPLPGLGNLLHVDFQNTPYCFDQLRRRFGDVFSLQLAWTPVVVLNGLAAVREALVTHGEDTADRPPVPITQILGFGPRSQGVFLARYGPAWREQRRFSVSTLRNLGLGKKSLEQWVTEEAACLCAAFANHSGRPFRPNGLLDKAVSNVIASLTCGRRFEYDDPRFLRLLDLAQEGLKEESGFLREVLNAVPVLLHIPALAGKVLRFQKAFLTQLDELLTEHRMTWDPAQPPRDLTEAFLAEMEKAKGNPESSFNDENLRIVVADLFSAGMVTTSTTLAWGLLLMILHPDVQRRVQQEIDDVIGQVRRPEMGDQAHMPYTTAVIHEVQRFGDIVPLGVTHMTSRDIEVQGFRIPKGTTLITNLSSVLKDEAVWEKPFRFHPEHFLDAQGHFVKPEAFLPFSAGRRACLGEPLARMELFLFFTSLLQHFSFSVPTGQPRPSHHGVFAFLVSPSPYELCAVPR
Cytochrome P450 3A4, sequence (P08684 whole entry): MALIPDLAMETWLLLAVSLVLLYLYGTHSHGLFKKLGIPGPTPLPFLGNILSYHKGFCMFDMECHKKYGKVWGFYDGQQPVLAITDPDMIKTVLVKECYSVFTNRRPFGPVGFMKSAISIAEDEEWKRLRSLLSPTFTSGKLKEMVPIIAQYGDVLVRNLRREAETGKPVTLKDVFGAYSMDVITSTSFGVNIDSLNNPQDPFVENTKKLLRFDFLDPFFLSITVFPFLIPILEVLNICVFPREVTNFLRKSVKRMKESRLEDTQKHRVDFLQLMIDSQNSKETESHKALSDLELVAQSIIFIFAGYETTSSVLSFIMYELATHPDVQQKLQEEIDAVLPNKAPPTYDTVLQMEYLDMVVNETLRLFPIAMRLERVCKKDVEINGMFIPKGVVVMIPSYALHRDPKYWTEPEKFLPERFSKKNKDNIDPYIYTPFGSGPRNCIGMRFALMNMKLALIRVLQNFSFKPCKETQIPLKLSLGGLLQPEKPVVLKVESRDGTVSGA
Cytochrome P450 2C9, sequence (P11712 whole entry): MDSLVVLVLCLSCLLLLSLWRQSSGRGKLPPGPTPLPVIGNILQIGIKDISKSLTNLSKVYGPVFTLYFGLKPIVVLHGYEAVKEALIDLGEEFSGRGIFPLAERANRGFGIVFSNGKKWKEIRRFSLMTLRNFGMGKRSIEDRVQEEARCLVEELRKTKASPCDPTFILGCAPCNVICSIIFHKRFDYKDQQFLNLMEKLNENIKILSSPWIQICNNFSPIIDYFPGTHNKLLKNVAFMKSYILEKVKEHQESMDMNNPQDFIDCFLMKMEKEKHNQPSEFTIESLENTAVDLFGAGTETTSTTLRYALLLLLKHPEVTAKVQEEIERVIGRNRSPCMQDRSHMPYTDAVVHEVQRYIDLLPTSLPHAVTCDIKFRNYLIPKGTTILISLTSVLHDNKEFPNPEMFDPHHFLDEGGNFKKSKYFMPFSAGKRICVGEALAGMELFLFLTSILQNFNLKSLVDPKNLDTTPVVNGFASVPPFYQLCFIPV

In the case of `Cn1cc(C(=O)N2CC3(C2)CN(c2cncc(N4C(=O)c5ccc(Cl)cc5C4(C)C)c2)C3)cn1`, the unbound share (fraction unbound) at 1 µM stood at 0.066 in data set [1] and 0.036 in data set [8]. The molecule also gave a solubility at 2 h in [2] of 44 µg/mL (≈ 92.2 µM). In addition, the values for the CLint scaled in [3] and in [13] were under 3 mL/min/kg and under 4.4 mL/min/kg, respectively. Besides, in data set [4], the Papp at 18 h is 3.63 ×10⁻⁶ cm/s. In addition, the values for the clearance in data set [5] and in data set [9] were 2.1 mL/min/kg and 6.4 mL/min/kg, respectively. Further, the Ratio IC50 in data set [6] was 5680. Further, the AUC/dose in data set [7] is 3111 kg·ng·h/mL/mg; in [16], 1889 kg·ng·h/mL/mg. The bioavailability in data set [10] was found to be 69%; in data set [14], 37%. Besides, in data set [11], the AUC(0-inf) was found to be 5660 ng·h/mL. For the same molecule, in [12], the predicted hepatic clearance (CLH) was 6.4 mL/min/kg. In addition, the midpoint of inhibition in data set [15], the IC50, lay at 0.002 µM.
For `CC1Cc2cc(Cl)ccc2C(=O)N1c1cccnc1` (stereo unspecified), in data set [6], the Ratio IC50 is over 13. Besides, the IC50 against Cytochrome P450 3A4 is over 50 µM; in [17] it was over 10 µM; against Cytochrome P450 2D6 it was over 50 µM; against Cytochrome P450 2C9 it was over 50 µM; in data set [15] it was 0.761 µM.
For the molecule `N#Cc1ccc2c(c1)CN(c1cccnc1)C2=O`, the predicted hepatic clearance (CLH) in data set [18] is 45.6 mL/min/kg. In addition, the Ratio IC50 in data set [6] worked out at 67. The predicted hepatic clearance in data set [19] was 8.7 mL/min/kg. Further, the half-inhibitory concentration (IC50) stood at 15.5 µM in [17] and 0.232 µM in data set [15]. The same molecule registered a log distribution coefficient (logD) in data set [20] of 1.35.
For `CCC(=O)N[C@@H]1CCCc2c1cncc2N1Cc2cc(Cl)ccc2C1=O`, in data set [18], the predicted hepatic clearance (CLH) was under 20.2 mL/min/kg. The same molecule displayed a solubility at 2 h in data set [2] of over 460 µg/mL. Also, the Papp at 18 h in data set [4] stood at 3.63 ×10⁻⁶ cm/s. Besides, the Ratio IC50 in data set [6] came to 186. Besides, the predicted hepatic clearance in [19] was under 3.5 mL/min/kg. Besides, the IC50 was 5.21 µM in [17] and 0.028 µM in [15]. The molecule also showed a logD in data set [20] of 2.14.
As for `CC1CN(c2cccnc2)C(=O)c2ccc(Cl)cc21` (stereo unspecified), the predicted hepatic clearance (CLH) in [18] is 45 mL/min/kg. Further, the Ratio IC50 in data set [6] was 16. In data set [19], the predicted hepatic clearance is 6.6 mL/min/kg. Also, the IC50 on Cytochrome P450 3A4 was over 50 µM; in [17], 2.59 µM; on Cytochrome P450 2D6, over 50 µM; against Cytochrome P450 2C9 it was over 50 µM; in [15] it was 0.164 µM.
Consider `CC1(C)CN(c2cccnc2)C(=O)c2ccc(Cl)cc21`, for which, in data set [6], the Ratio IC50 was over 7. Moreover, the IC50 at Cytochrome P450 3A4 is over 50 µM; in data set [17], over 10 µM; against Cytochrome P450 2D6 it was over 50 µM; against Cytochrome P450 2C9, over 50 µM; in data set [15], 1.54 µM.
Take `O=C1c2ccc(Cl)cc2CCN1c1cccnc1`: in data set [18], the predicted hepatic clearance (CLH) is under 20.2 mL/min/kg. Also, in data set [6], the Ratio IC50 was determined as 82. The predicted hepatic clearance in data set [19] was under 3.5 mL/min/kg. For the same molecule, the figures for the IC50 in [17] and in data set [15] were 5 µM and 0.061 µM, respectively. Also, the logD in [20] was determined as 2.25.
